The target of series [1] is T1, Broad substrate specificity ATP-binding cassette transporter ABCG2 (Homo sapiens, UniProt Q9UNQ0).
T1 sequence (Q9UNQ0 whole entry): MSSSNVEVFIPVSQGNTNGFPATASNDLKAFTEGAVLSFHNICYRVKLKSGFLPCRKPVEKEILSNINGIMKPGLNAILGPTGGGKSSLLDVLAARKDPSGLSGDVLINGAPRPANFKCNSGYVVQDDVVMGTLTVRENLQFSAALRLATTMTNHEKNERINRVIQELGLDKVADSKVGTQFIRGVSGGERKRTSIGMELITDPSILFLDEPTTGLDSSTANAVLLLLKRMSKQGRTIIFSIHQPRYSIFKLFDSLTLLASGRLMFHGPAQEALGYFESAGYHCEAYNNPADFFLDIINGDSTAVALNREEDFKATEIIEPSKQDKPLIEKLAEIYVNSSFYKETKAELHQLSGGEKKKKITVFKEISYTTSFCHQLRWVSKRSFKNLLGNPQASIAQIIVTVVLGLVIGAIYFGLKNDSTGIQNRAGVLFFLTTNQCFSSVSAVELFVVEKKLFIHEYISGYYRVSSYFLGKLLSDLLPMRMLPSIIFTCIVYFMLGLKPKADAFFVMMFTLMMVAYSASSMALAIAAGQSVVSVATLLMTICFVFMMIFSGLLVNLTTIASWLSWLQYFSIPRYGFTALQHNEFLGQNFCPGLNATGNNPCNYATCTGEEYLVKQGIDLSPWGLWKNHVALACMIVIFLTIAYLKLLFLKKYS
As to the kind of experiment: Inhibition of human BCRP expressed in MDCK2 cells assessed as reversal of multidrug resistance by measuring increase in SN-38-induced cytotoxicity at 3 uM after 72 hrs by MTT assay. In kind it is cell-based. The following applies: mdck-ii. Put shortly:
(§1)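 MDCK II BCRP cells are seeded at 3000/well and allowed to attach for 6 h at 37 °C, 5% CO2. They are then exposed to SN-38 (up to 100 μM) alone or together with 3 μM or 5 μM modulator for 72 h. MDCK II wild-type cells given SN-38 serve as the comparison. MTT is added for 1 h, formazan is dissolved in DMSO, and absorbance is read at 570 nm with 690 nm background.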
(Tetrazolium dyes change colour on reduction, which living cells bring about.)

Series [2] addresses T1, Broad substrate specificity ATP-binding cassette transporter ABCG2. As to the kind of experiment: Inhibition of human BCRP expressed in MDCK2 cells assessed as reversal of multidrug resistance by measuring increase in SN-38-induced cytotoxicity at 5 uM after 72 hrs by MTT assay. In kind it is cell-based. The following applies: mdck-ii. Put shortly: as §1
The target is the same in series [3]. As to the kind of experiment: Inhibition of GFP-tagged human BCRP expressed in MDCK2 cells pre-incubated for 30 mins followed by Hoechst 33342 addition and further incubated for 120 mins by Hoechst 33342 accumulation assay. Format: cell-based, MDCK-II. Put shortly:
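MDCK II cells stably carrying human BCRP cDNA C-terminally fused to GFP are washed in KHB, pH 7.4. About 30,000 cells/well are preincubated 30 min at 37 °C with compound up to 10 μM (DMSO ≤0.1%, methanol ≤5% for poorly soluble compounds). Hoechst 33342 is added from a 10 μM solution, and fluorescence (ex 355/em 460) is read every 60 s for 120 min. The steady-state mean (100–109 min) is fitted to a four-parameter logistic curve.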

In series [4] the target is T2, BCRP (ABCG2) (Homo sapiens, UniProt Q9UNQ0).
T2 sequence (Q9UNQ0 whole entry): T1 sequence (Q9UNQ0 whole entry)
As to the kind of experiment: Inhibition of GFP-tagged human BCRP expressed in MDCK2 cells pre-incubated for 30 mins followed by Hoechst 33342 addition and further incubated for 120 mins by Hoechst 33342 accumulation assay relative to XR9577. The following applies: MDCK2 cells expressing GFP-tagged human BCRP, probe Hoechst 33342, read-out: Imax. Format: cell-based, MDCK-II.

A short description of series [5]: Solubility in water. Format: physicochemical. The note with it: buffer.
Series [6] can be described thus: Solubility in DMSO. In kind it is physicochemical.
Series [7] addresses T2, BCRP (ABCG2). Put plainly: Potency index, ratio of IC50 for Ko143 to IC50 for compound against GFP-tagged human BCRP expressed in MDCK2 cells by Hoechst 33342 accumulation assay. In kind it is cell-based. The following applies: MDCK2 cells expressing GFP-tagged human BCRP, probe Hoechst 33342, read-out: Ratio IC50.
Another series deals with ABCB1 (P-gp) (Homo sapiens, UniProt P08183). As to the kind of experiment: Inhibition of ABCB1 in human A2780adr cells at 10 uM pre-incubated for 30 mins followed by calcein AM addition and further incubated for 60 mins by calcein AM assay. In kind it is cell-based, A2780 ADR. The following applies: probe calcein AM.
The nature of series [8]: Intrinsic cytotoxicity against BCRP expressing MDCK2 cells assessed as reduction in cell viability after 72 hrs by MTT assay. The following applies: dog. Format: ADME, cell-based, Canis lupus familiaris, MDCK-II. Put shortly: (§2)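 Cells are seeded at 3000/well and allowed to attach for 6 h at 37 °C, 5% CO2. They are then exposed to compound in medium, up to 100 μM final (DMSO ≤1.0%), for 72 h. Controls are medium alone (negative) and 10% DMSO (positive). MTT is added for 1 h, formazan is dissolved in DMSO, and absorbance is read at 570 nm minus 690 nm. Viability is expressed as % of the negative control, and GI50 comes from a variable-slope sigmoidal fit. n = 3, each in quadruplicate.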

Series [9] in a line: Intrinsic cytotoxicity against wild type MDCK2 cells assessed as reduction in cell viability after 72 hrs by MTT assay. Format: cell-based, Canis lupus familiaris, MDCK-II. The note with it: dog. The procedure, abridged:
as §2

A short description of series [10]: Ratio of GI50 for wild type MDCK2 cells by MTT assay to IC50 for GFP-tagged human BCRP expressed in MDCK2 cells by Hoechst 33342 accumulation assay. Set-up: species or system MDCK-II. The procedure, abridged: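 Ratio of two values. […] Read at 570/690 nm as % of medium control; n = 3, each in quadruplicate. IC50 came from Hoechst 33342 accumulation in MDCK II BCRP-GFP cells: 2 h at 37 °C, steady-state fluorescence, four-parameter fit.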

The target of series [11] is Multidrug resistance-associated protein 1 (Homo sapiens, UniProt P33527). Put plainly: Inhibition of MRP1 in human H69AR cells at 10 uM pre-incubated for 30 mins followed by calcein AM addition and further incubated for 60 mins by calcein AM assay. The following applies: 1 h.

pIC50: −log10 of the molar value.

Multidrug resistance-associated protein 1, sequence (P33527 whole entry): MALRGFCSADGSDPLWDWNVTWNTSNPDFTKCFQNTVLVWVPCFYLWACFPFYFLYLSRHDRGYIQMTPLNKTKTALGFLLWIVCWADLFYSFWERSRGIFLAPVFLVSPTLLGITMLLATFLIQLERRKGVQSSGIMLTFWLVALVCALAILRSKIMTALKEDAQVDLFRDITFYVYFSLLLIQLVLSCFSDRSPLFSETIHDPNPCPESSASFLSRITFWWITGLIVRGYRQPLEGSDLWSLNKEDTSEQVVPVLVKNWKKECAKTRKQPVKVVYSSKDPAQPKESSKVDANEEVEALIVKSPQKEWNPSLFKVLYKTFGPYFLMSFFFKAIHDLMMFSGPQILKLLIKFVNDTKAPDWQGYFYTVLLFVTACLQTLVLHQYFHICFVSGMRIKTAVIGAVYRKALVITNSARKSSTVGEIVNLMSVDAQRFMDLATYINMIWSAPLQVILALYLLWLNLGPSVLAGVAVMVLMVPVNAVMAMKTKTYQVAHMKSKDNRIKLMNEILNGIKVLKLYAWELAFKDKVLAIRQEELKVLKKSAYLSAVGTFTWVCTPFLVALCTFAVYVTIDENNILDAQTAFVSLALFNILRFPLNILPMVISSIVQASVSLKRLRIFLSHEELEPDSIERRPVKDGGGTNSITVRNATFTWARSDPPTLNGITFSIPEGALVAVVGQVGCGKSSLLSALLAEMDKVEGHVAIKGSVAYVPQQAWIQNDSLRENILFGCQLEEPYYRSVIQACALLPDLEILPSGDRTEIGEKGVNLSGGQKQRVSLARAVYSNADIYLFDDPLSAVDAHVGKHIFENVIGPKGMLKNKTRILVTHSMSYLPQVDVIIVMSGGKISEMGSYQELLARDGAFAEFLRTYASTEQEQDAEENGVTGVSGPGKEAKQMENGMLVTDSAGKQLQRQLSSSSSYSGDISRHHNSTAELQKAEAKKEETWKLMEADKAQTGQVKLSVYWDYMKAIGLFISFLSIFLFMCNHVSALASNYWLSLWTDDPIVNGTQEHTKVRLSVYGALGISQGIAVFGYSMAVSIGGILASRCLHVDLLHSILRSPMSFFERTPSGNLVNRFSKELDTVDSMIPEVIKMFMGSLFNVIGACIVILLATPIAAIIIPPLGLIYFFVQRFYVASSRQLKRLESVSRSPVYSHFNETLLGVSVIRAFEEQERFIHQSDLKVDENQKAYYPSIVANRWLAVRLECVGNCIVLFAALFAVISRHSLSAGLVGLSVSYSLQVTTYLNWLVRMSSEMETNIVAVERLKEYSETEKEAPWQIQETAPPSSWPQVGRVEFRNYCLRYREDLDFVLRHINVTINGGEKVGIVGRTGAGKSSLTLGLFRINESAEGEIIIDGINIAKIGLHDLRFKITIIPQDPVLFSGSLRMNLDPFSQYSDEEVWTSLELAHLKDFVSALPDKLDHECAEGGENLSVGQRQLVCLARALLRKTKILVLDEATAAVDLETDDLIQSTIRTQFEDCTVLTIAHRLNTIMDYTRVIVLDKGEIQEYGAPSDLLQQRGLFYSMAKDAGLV
ABCB1 (P-gp), sequence (P08183 whole entry): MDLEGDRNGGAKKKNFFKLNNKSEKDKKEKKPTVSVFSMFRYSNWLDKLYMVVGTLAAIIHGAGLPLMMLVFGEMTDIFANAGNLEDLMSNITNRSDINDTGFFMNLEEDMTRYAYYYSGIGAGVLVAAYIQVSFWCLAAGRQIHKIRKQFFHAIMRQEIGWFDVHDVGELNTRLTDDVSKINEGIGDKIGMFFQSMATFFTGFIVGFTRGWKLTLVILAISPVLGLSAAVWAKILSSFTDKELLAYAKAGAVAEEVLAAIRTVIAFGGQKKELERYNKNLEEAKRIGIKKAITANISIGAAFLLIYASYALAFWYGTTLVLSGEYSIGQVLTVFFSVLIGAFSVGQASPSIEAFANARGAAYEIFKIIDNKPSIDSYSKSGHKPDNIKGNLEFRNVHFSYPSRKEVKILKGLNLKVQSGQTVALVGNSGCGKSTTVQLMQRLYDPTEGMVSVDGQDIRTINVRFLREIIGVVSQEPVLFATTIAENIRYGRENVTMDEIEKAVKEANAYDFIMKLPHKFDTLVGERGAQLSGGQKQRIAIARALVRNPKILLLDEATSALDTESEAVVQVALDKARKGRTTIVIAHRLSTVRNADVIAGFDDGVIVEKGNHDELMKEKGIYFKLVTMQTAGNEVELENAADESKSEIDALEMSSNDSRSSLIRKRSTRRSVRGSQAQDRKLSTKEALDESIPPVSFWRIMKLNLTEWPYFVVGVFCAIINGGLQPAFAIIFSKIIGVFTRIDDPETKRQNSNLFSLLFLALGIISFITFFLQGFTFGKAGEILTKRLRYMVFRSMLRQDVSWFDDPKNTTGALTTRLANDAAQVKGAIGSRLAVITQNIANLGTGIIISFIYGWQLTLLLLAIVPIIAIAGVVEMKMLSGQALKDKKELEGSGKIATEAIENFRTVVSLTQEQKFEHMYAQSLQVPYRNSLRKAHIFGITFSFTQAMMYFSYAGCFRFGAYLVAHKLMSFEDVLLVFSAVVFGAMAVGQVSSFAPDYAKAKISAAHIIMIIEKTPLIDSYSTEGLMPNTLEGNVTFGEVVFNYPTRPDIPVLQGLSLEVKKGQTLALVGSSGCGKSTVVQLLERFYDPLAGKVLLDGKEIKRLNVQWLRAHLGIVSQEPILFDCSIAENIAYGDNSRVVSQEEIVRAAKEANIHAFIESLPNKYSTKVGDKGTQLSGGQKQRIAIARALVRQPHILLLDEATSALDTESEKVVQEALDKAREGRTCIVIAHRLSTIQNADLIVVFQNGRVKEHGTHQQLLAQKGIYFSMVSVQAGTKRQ

On to `COc1ccc(C(=O)Nc2ccccc2-c2nnn(-c3ccc(C(F)(F)F)cc3)n2)cc1`, for which the “inhibition (INH)” value is listed as “Active” in series [1], “Active” in series [2] and “Not Active” in series [11]. The same compound showed a pIC50 in [3] of 7.14. The Emax at 2 h at BCRP (ABCG2) [4] is 102%. For the same compound, the results for the solubility entry in series [5] and in series [6] were “Insoluble” and > 10 mM, respectively. In addition, the selectivity ratio at BCRP (ABCG2) [7] amounted to 2. Moreover, on ABCB1 (P-gp), the inhibition at 1 h, 10 µM was < 25%. Moreover, the concentration for 50% growth inhibition (GI50) at 72 h in series [8] is 40.2 µM; in [9], 34.4 µM. In [10], the Ratio is recorded as 500.

`CCCc1ccc(-n2nnc(-c3ccccc3NC(=O)c3ccc(OC)cc3)n2)cc1`: the pIC50 in [3] is 7.19. The Emax at 2 h on BCRP (ABCG2) [4] is 88%. Besides, the figures for the solubility entry in [5] and in series [6] were “Insoluble” and > 10 mM, respectively. In addition, the selectivity ratio on BCRP (ABCG2) [7] was found to be 2. Also, at ABCB1 (P-gp), the inhibition at 1 h, 10 µM is < 25%. The values for the GI50 at 72 h in [8] and in series [9] were 61.8 µM and 63.2 µM, respectively. Also, the Ratio in [10] was 1000. Further, the “inhibition (INH)” value in [11] was “Not Active”.

For the compound `CCCc1ccc(C(=O)Nc2ccccc2-c2nnn(-c3ccc(OC)cc3)n2)cc1`, the pIC50 in series [3] was 7.10. Further, at BCRP (ABCG2) [4], the Emax at 2 h is 91%. Besides, the solubility result in [5] was “Insoluble”; in [6], > 10 mM. Besides, the selectivity ratio at BCRP (ABCG2) [7] came out at 2. Also, the inhibition at 1 h, 10 µM at ABCB1 (P-gp) was < 25%. For the same compound, the values for the GI50 at 72 h in series [8] and in series [9] were 60.9 µM and 77.6 µM, respectively. In series [10], the Ratio turned out to be 1000. The “inhibition (INH)” value in series [11] is “Not Active”.

A word on the pIC50: it is −log10 of the IC50, conventionally taken in molar units. Low values mean a large IC50, high ones a small IC50. A word on the solubility: it is the dissolved amount per volume that the medium holds. Read a high solubility as much dissolved substance. What is called inhibition is the change of the read-out against control, counted positive when it falls. A word on the GI50: it is the concentration at which growth is held to half of that of the control.
